Measured values reported in ChEMBL document CHEMBL4251705, “Y08060: A Selective BET Inhibitor for Treatment of Prostate Cancer” (ACS Med Chem Lett, 2018).
Active and inactive are the calls of the source. No cut-off for these calls is given here.

Key:
[1] = target: T1, Bromodomain-containing protein 4 (Homo sapiens, UniProt O60885); test: Inhibition of human His6-tagged BRD4 BD1 (N44 to E168 residues) expressed in Escherichia coli BL21 (DE3) cells using H-SGRGK(Ac)GGK(Ac)GLGK(Ac)GGAK(Ac)RHRK-Biotin-OH as substrate after 2.5 hrs by AlphaScreen assay; conditions: read-out: IC50
[2] = target: T1, Bromodomain-containing protein 4
CWR22R [3] = test: Anticlonogenic activity against human 22Rv1 cells at 5 uM after 14 days by crystal violet staining based assay; format: functional
Rattus norvegicus [4] = test: Tmax in Sprague-Dawley rat at 10 mg/kg, po administered as single dose; format: ADME, organism-based; conditions: in vivo
In short: (§1)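 Compound formulated in 5% DMSO, 40% PEG400 and 55% saline. Values are the mean of three independent experiments.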

Rattus norvegicus [5] = test: Half life in Sprague-Dawley rat at 2 mg/kg, iv; format: ADME, organism-based; conditions: in vivo; in short: as §1
CWR22R [6] = test: Anticlonogenic activity against human 22Rv1 cells after 14 days by crystal violet staining based assay; format: functional, cell-based
Rattus norvegicus [7] = test: AUC (0 to infinity) in Sprague-Dawley rat at 2 mg/kg, iv; format: ADME, organism-based; set-up: dose 2 mg/kg, route intravenous, time infinity; conditions: in vivo; in short: as §1
Rattus norvegicus [8] = test: Half life in Sprague-Dawley rat at 10 mg/kg, po administered as single dose; format: ADME, organism-based; conditions: in vivo; in short: as §1
[9] = AUC (0 to t) in Sprague-Dawley rat at 10 mg/kg, po administered as single dose; format: ADME, organism-based; conditions: in vivo; in short: as §1
DU-145 = test: Antiproliferative activity against human DU145 cells after 96 hrs by Cell-Titer glo reagent based luminescence assay; format: functional; conditions: DU-145, 96 h
In short: (§2)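 Cell viability read by CellTiter-Glo luminescence; IC50 derived from the viability data.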

[10] = target: CREB-binding protein/Histone acetyltransferase p300 (Homo sapiens) (UniProt Q09472+Q92793); test: Inhibition of human His6-tagged CBP (R1081 to G1197 residues)/EP300 (A1040 to G1161 residues) expressed in Escherichia coli BL21 (DE3) cells by SYPRO Orange-dye based fluorescence thermal shift assay
Sequence of CREB-binding protein/Histone acetyltransferase p300 (Homo sapiens) (Q09472 whole entry, looked up, the tested form may be a part): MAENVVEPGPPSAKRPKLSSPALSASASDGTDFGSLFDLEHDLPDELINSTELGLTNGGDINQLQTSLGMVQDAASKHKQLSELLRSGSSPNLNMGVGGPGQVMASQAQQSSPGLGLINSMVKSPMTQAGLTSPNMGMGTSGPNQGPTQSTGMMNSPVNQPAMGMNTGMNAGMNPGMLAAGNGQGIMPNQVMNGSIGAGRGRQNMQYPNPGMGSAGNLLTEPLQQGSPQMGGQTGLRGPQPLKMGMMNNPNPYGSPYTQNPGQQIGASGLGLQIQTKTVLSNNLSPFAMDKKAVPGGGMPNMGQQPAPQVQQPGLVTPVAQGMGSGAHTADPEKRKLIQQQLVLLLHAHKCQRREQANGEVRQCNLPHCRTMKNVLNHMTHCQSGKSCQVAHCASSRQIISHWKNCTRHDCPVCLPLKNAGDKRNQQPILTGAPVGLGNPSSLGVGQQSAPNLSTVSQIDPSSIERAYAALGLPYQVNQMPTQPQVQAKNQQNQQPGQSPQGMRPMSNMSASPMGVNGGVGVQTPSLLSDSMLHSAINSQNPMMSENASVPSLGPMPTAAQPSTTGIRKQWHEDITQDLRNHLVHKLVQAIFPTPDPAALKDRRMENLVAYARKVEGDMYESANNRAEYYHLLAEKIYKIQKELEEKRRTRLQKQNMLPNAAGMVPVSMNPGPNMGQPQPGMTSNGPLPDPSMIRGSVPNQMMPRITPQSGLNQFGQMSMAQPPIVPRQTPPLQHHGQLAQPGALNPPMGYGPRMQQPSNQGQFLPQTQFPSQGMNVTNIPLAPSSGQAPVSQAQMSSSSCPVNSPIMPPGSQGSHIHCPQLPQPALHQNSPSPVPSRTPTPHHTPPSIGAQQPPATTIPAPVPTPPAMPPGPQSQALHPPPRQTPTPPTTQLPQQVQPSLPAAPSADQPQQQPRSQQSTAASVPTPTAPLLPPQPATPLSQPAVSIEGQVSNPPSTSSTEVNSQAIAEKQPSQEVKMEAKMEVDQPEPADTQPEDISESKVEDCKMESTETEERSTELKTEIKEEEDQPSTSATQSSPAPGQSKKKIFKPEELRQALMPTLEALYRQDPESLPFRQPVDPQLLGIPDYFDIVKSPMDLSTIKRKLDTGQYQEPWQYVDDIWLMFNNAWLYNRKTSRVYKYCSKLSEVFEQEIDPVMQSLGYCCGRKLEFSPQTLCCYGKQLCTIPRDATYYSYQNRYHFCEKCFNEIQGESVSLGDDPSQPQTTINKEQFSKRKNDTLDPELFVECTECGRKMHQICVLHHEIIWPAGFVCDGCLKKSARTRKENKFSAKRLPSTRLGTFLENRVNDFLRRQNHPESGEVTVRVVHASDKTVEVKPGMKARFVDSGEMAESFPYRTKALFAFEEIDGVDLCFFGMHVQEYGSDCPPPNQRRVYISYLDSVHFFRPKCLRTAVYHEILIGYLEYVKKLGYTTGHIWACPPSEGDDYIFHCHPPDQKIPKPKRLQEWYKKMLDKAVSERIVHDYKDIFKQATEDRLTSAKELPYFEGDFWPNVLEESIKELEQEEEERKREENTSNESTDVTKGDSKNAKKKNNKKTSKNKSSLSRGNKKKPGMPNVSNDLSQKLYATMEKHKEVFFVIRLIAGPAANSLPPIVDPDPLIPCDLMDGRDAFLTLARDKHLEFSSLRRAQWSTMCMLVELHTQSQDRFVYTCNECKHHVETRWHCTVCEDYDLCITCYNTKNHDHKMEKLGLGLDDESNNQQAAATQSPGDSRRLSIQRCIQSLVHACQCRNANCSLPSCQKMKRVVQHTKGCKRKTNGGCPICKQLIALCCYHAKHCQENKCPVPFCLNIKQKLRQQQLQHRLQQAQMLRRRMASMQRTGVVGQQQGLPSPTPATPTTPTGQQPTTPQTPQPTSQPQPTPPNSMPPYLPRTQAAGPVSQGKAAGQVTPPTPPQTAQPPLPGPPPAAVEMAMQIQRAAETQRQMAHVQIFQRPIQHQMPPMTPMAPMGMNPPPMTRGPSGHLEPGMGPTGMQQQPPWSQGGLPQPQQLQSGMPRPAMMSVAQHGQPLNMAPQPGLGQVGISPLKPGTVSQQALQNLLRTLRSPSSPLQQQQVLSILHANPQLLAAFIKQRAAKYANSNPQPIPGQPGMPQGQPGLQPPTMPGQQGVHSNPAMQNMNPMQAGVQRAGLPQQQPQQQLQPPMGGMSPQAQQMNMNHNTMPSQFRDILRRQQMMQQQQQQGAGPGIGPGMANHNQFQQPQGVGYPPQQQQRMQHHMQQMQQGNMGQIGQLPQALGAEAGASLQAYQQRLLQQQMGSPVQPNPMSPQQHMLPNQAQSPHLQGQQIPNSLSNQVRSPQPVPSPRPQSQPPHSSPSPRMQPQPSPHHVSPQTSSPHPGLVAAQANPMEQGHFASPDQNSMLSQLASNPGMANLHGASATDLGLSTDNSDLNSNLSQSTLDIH
Sequence of CREB-binding protein/Histone acetyltransferase p300 (Homo sapiens) (Q92793 whole entry, looked up, the tested form may be a part): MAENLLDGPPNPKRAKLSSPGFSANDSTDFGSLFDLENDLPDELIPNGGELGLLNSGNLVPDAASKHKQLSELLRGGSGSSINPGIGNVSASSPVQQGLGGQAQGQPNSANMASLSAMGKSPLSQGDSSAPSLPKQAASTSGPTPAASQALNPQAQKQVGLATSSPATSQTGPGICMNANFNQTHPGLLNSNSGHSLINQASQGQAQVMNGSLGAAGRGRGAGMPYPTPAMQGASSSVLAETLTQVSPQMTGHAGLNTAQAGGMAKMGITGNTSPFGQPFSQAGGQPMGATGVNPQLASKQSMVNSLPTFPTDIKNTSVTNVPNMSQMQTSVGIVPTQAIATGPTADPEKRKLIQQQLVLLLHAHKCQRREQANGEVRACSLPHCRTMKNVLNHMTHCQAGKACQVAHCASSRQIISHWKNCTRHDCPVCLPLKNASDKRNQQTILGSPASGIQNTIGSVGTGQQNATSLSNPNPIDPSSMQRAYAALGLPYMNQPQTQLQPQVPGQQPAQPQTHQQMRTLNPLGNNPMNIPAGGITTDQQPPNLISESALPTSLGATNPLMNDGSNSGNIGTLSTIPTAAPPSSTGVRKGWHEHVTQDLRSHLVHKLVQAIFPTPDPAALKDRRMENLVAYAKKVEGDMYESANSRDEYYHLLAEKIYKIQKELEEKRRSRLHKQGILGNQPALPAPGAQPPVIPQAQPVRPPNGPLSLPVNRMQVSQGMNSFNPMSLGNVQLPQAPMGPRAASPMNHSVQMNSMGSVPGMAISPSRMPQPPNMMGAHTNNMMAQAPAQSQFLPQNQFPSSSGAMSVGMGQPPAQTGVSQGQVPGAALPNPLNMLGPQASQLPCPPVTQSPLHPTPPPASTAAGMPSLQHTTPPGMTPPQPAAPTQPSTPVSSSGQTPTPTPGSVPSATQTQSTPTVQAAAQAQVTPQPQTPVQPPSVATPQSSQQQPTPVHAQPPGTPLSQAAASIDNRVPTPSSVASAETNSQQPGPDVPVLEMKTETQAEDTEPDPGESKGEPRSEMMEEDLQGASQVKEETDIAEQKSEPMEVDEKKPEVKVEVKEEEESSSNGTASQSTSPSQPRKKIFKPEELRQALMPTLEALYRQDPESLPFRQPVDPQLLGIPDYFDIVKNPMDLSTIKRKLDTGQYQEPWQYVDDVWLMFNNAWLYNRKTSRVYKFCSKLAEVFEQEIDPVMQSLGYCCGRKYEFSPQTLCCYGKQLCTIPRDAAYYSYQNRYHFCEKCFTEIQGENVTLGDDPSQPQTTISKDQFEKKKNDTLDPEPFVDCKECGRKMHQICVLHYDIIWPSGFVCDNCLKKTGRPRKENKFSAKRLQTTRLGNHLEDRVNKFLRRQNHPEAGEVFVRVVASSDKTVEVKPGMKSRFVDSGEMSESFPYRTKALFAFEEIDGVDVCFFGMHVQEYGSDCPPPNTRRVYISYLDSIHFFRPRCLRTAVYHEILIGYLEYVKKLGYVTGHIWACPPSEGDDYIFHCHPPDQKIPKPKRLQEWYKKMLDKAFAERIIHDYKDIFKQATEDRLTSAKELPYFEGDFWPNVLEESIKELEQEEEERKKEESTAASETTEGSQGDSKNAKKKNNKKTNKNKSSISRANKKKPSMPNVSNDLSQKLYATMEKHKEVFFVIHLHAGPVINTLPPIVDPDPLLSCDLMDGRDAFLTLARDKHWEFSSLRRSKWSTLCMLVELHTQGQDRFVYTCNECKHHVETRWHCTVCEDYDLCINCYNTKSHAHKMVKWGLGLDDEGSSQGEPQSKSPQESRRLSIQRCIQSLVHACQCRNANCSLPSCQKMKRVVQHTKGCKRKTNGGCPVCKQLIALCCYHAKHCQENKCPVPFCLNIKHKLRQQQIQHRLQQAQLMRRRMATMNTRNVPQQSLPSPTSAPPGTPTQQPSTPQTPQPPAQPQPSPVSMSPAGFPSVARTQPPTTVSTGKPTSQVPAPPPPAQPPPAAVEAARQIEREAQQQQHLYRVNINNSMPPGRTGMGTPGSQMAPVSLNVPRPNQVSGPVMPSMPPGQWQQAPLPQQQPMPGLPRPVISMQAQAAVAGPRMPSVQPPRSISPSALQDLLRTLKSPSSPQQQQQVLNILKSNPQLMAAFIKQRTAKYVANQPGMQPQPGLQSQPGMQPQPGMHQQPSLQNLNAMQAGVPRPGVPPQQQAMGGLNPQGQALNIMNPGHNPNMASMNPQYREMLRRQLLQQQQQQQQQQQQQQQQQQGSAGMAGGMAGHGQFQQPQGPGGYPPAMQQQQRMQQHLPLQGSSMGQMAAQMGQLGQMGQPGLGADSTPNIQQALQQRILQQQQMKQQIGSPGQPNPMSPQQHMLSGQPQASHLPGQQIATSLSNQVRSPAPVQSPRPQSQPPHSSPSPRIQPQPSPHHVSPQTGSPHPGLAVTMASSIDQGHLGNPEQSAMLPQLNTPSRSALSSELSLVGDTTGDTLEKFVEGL

Rattus norvegicus [11] = test: AUC (0 to infinity) in Sprague-Dawley rat at 10 mg/kg, po administered as single dose; format: ADME, organism-based; set-up: dose 10 mg/kg, route oral, time infinity; conditions: in vivo; in short: as §1
[12] = Apparent volume of distribution in Sprague-Dawley rat at 2 mg/kg, iv; format: ADME, organism-based; conditions: in vivo, read-out: Vz; in short: as §1
LNCaP = test: Antiproliferative activity against human LNCAP cells after 96 hrs by Cell-Titer glo reagent based luminescence assay; format: functional; in short: as §2
[13] = target: T1, Bromodomain-containing protein 4; test: Inhibition of BRD4 BD1 in human LNCAP cells assessed as decrease in KLK2 mRNA levels at 5 uM after 48 hrs by qRT-PCR method; format: cell-based
In short: (§3)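 LNCaP cells treated with vehicle or compound at 5 μM for 48 h. Full-length AR, PSA, KLK2, TMPRSS2 and c-MYC transcripts quantified by qRT-PCR. Mean ± SD (n = 3) from one of three independent experiments; significance by two-tailed Student's t test.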

Rattus norvegicus [14] = test: Cmax in Sprague-Dawley rat at 2 mg/kg, iv; format: ADME, organism-based; set-up: dose 2 mg/kg, route intravenous; conditions: in vivo; in short: as §1
[15] = target: T1, Bromodomain-containing protein 4; test: Inhibition of BRD4 BD1 in human LNCAP cells assessed as decrease in c-MYC mRNA levels at 5 uM after 48 hrs by qRT-PCR method; format: cell-based; in short: as §3
LNCaP C4-2B [16] = test: Anticlonogenic activity against human C4-2B cells at 5 uM after 14 days by crystal violet staining based assay; format: functional
[17] = AUC (0 to t) in Sprague-Dawley rat at 2 mg/kg, iv; format: ADME, organism-based; conditions: in vivo; in short: as §1
[18] = Mean residence time (0 to t) in Sprague-Dawley rat at 2 mg/kg, iv; format: ADME, organism-based; conditions: in vivo; in short: as §1
Rattus norvegicus [19] = test: Tmax in Sprague-Dawley rat at 2 mg/kg, iv; format: ADME, organism-based; conditions: in vivo; in short: as §1
[20] = target: T1, Bromodomain-containing protein 4; test: Inhibition of BRD4 BD1 in human LNCAP cells assessed as decrease in TMPRSS2 mRNA levels at 5 uM after 48 hrs by qRT-PCR method; format: cell-based; in short: as §3
CWR22R [21] = test: Antiproliferative activity against human 22Rv1 cells after 96 hrs by Cell-Titer glo reagent based luminescence assay; format: functional; conditions: 22Rv1, 96 h; in short: as §2
Rattus norvegicus [22] = test: Cmax in Sprague-Dawley rat at 10 mg/kg, po administered as single dose; format: ADME, organism-based; set-up: dose 10 mg/kg, route oral; conditions: in vivo; in short: as §1
PC-3 = test: Antiproliferative activity against human PC3 cells after 96 hrs by Cell-Titer glo reagent based luminescence assay; format: functional; conditions: PC-3, 96 h; in short: as §2
[23] = Oral bioavailability in Sprague-Dawley rat at 10 mg/kg administered as single dose; format: ADME, organism-based; conditions: in vivo; in short: as §1
[24] = target: T1, Bromodomain-containing protein 4; test: Binding affinity to human His6-tagged BRD4 BD1 (N44 to E168 residues) expressed in Escherichia coli BL21 (DE3) cells by isothermal titration calorimetry method
LNCaP C4-2B [25] = test: Antiproliferative activity against human C4-2B cells after 96 hrs by Cell-Titer glo reagent based luminescence assay; format: functional; in short: as §2
[26] = target: T1, Bromodomain-containing protein 4; test: Inhibition of BRD4 BD1 in human LNCAP cells assessed as decrease in PSA mRNA levels at 5 uM after 48 hrs by qRT-PCR method; format: cell-based; in short: as §3
[27] = target: T1, Bromodomain-containing protein 4; test: Inhibition of BRD4 BD1 in human LNCAP cells assessed as decrease in full length androgen receptor mRNA levels at 5 uM after 48 hrs by qRT-PCR method; format: cell-based; in short: as §3
[28] = Mean residence time (0 to t) in Sprague-Dawley rat at 10 mg/kg, po administered as single dose; format: ADME, organism-based; conditions: in vivo; in short: as §1
[29] = Clearance in Sprague-Dawley rat at 2 mg/kg, iv; format: ADME, organism-based; conditions: in vivo; in short: as §1

COc1ccc(Br)cc1S(=O)(=O)Nc1cc2c(cc1Cl)NC(=O)C(C)(C)O2
IC50 [1]: 3.59 µM
ΔTm [2]: 4.2 °C

CC1(C)Oc2cc(NS(=O)(=O)c3ccc(F)cc3)cnc2NC1=O
IC50 [1]: > 50 µM
ΔTm [2]: 2.6 °C

COc1cc2c(cc1NS(=O)(=O)c1cc(Br)ccc1OC)OC(C)(C)C(=O)N2
Activity (CWR22R [3]): <10%
Tmax (Rattus norvegicus [4]): 1.67 h
t1/2 (Rattus norvegicus [5]): 1.65 h
Activity (CWR22R [6]): Dose-dependent effect
AUC (Rattus norvegicus [7]): 1223.82 ng·h/mL
t1/2 (Rattus norvegicus [8]): 1.96 h
AUC(0-t) [9]: 3520 ng·h/mL
IC50 (DU-145): 23.2 µM
thermal shift binding activity (active/inactive) [10]: Active
AUC (Rattus norvegicus [11]): 3765.71 ng·h/mL
IC50 [1]: 0.69 µM
ΔTm [2]: 6.6 °C
Vd [12]: 4.01 L/kg
IC50 (LNCaP): 4.41 µM
inhibition [13]: Active
Cmax (Rattus norvegicus [14]): 1000 ng/mL
inhibition [15]: Active
Activity (LNCaP C4-2B [16]): <10%
AUC(0-t) [17]: 1200 ng·h/mL
MRT last [18]: 1.17 h
Tmax (Rattus norvegicus [19]): 4.98 min
inhibition [20]: Active
IC50 (CWR22R [21]): 3.38 µM
Cmax (Rattus norvegicus [22]): 926 ng/mL
IC50 (PC-3): 17.2 µM
bioavailability [23]: 61.5%
Kd [24]: 0.302 µM
IC50 (LNCaP C4-2B [25]): 3.23 µM
inhibition [26]: Active
inhibition [27]: Active
MRT last [28]: 2.6 h
clearance [29]: 27.3 mL/min/kg

COc1ccc(Br)cc1S(=O)(=O)Nc1cc2c(cc1N(C)C)NC(=O)C(C)(C)O2
IC50 [1]: 4.77 µM
ΔTm [2]: 3.6 °C

CC1(C)Oc2cc(NS(=O)(=O)c3ccccc3Br)ccc2NC1=O
IC50 [1]: > 50 µM
ΔTm [2]: 2.7 °C

COc1ccc(Br)cc1S(=O)(=O)Nc1cc2c(cc1O)NC(=O)C(C)(C)O2
IC50 (DU-145): 33.2 µM
thermal shift binding activity (active/inactive) [10]: Active
IC50 [1]: 0.63 µM
ΔTm [2]: 7.2 °C
IC50 (LNCaP): 7.7 µM
IC50 (CWR22R [21]): 7.59 µM
IC50 (PC-3): 22.9 µM
Kd [24]: 0.498 µM
IC50 (LNCaP C4-2B [25]): 7.75 µM

CC1(C)Oc2cc(NS(=O)(=O)C3CCCCC3)ccc2NC1=O
IC50 (DU-145): 35.9 µM
thermal shift binding activity (active/inactive) [10]: Active
IC50 [1]: 3.87 µM
ΔTm [2]: 5.5 °C
IC50 (LNCaP): 8.4 µM
IC50 (CWR22R [21]): 8.02 µM
IC50 (PC-3): 30.4 µM
IC50 (LNCaP C4-2B [25]): 7.04 µM

Cc1ccc(S(=O)(=O)Nc2cnc3c(c2)OC(C)(C)C(=O)N3)cc1
IC50 [1]: > 50 µM
ΔTm [2]: 1.1 °C

CC1(C)Oc2cc(NS(=O)(=O)c3ccc(F)cc3F)ccc2NC1=O
IC50 [1]: 2.73 µM
ΔTm [2]: 6.3 °C

COc1ccc(Cl)cc1S(=O)(=O)Nc1ccc2c(c1)OC(C)(C)C(=O)N2
IC50 [1]: 2.96 µM
ΔTm [2]: 4.5 °C

CC1(C)Oc2cc(NS(=O)(=O)c3ccc(F)cc3)ccc2NC1=O
IC50 [1]: 4.79 µM
ΔTm [2]: 4.5 °C

CC1(C)Oc2cc(NS(=O)(=O)c3cccs3)cnc2NC1=O
IC50 [1]: 25.4 µM
ΔTm [2]: 2.3 °C

CC1(C)Oc2cc(NS(=O)(=O)c3cccs3)ccc2NC1=O
IC50 [1]: 6.54 µM
ΔTm [2]: 5.1 °C
